The text below walks through data of ChEMBL document CHEMBL3244345, “Cytostatic quinones. 3. Synthesis of benzotriazolequinones by a new oxidation with m-chloroperbenzoic acid. Biochemical studies” (1978).

In one assay the test system is HeLa. The assay can be described thus: Cytostatic activity against human HeLa cells assessed as growth inhibition after 72 hrs by colorimetric method. The class given is functional. The settings on record: read-out: ED50 (the source's name). An outline of the steps:
(§1)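 HeLa or KB cells at 10⁵ cells/mL in Minimal Medium Eagle with 10% fetal calf serum were incubated at 37 °C in Leighton tubes. After the cells attached (2-3 h), compound was added in sterile saline with 0.05% Tween 80, making up 10% of the final volume. After 72 h at 37 °C, growth was read as cell protein (Oyama–Eagle colorimetric method). 6-Mercaptopurine was the positive control. ED₅₀ was derived.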

Another assay has as its system KB. The assay can be described thus: Cytostatic activity against human KB cells assessed as growth inhibition after 72 hrs by colorimetric method. The format is functional. The note with it: read-out: ED50 (the source's name). The procedure, abridged:
as §1

The test system of assay [1] is Ehrlich. Kind of assay: Inhibition of DNA synthesis in mouse Ehrlich ascite carcinoma cells assessed as incorporation of [3H]thymidine after 1.5 hrs by liquid scintillation spectrophotometer. The format is functional, cell-based. The procedure, abridged: (§2)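 Ehrlich ascites cells were taken from mice bearing 7-day nonbloody tumors, washed in saline, and resuspended at 5×10⁵ cells/mL in Eagle Spinner medium with 10% fetal calf serum. They were stirred 1.5 h at 37 °C with compound and one labelled precursor: [¹⁴C]glucose 0.2 μCi, [³H]thymidine 0.1 μCi, [³H]uridine 0.5 μCi, or [³H]proline. Then 1 mL samples were diluted in cold saline and pelleted.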

Assay [2] relates to Ehrlich. Kind of assay: Inhibition of RNA synthesis in mouse Ehrlich ascite carcinoma cells assessed as incorporation of [3H]uridine after 1.5 hrs by liquid scintillation spectrophotometer. The class given is functional, cell-based. An outline of the steps: as §2
The test system of assay [3] is Ehrlich. The assay can be described thus: Inhibition of protein synthesis in mouse Ehrlich ascite carcinoma cells assessed as incorporation of [3H]proline after 1.5 hrs by liquid scintillation spectrophotometer. The format is functional, cell-based. An outline of the steps: as §2
Assay [4] deals with Ehrlich. Kind of assay: Inhibition of [3H]glucose uptake in mouse Ehrlich ascite carcinoma cells after 1.5 hrs by liquid scintillation spectrophotometer. The settings on record: in the assay text read “[14C]glucose” for “[3H]glucose”. The format is functional, cell-based. An outline of the steps:
as §2

For assay [5], the system named is Ehrlich. The assay can be described thus: Irreversible inhibition of DNA synthesis in mouse Ehrlich ascite carcinoma cells assessed as incorporation of [3H]thymidine at 10 ug/ml after 1.5 hrs by liquid scintillation spectrophotometer. The class given is functional, cell-based. An outline of the steps:
(§3)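 For reversibility, Ehrlich ascites cells were preincubated 1.5 h at 37 °C with or without 10 μg/mL quinone. They were washed in saline at room temperature and resuspended in fresh Eagle Spinner medium. They were then incubated at 37 °C with radiolabelled glucose, thymidine, uridine or proline at the same amounts as the direct assay. Samples were taken over time to follow incorporation.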

Assay [6] deals with Ehrlich. The assay can be described thus: Irreversible inhibition of RNA synthesis in mouse Ehrlich ascite carcinoma cells assessed as incorporation of [3H]uridine at 10 ug/ml after 1.5 hrs by liquid scintillation spectrophotometer. The class given is functional, cell-based. The procedure, abridged: as §3
The test system of assay [7] is Ehrlich. Kind of assay: Irreversible inhibition of protein synthesis in mouse Ehrlich ascite carcinoma cells assessed as incorporation of [3H]proline at 10 ug/ml after 1.5 hrs by liquid scintillation spectrophotometer. The format is functional, cell-based. The procedure, abridged:
as §3

The subject of assay [8] is Ehrlich. Kind of assay: Irreversible inhibition of [3H]glucose uptake in mouse Ehrlich ascite carcinoma cells at 10 ug/ml after 1.5 hrs by liquid scintillation spectrophotometer. The note with it: in the assay text read “[14C]glucose” for “[3H]glucose”. The format is functional, cell-based. The procedure, abridged:
as §3

Values after ≈ are worked out from the molar mass of the structure shown. Active and inactive are the calls of the source. The rule behind the calls is not given here.

Take `COC(=O)C(C)n1nc2c(n1)C(=O)C(C)=C(C)C2=O` (stereo not given): the EC50 in the assay with HeLa turned out to be 0.9 µg/mL (≈ 3.42 µM); in the assay with KB, 3.5 µg/mL (≈ 13.3 µM). Besides, the inhibition entry in the assay with Ehrlich [1], in the assay on Ehrlich [2], in the assay with Ehrlich [3] and with Ehrlich [4] was “Active” throughout.
On to `COC(=O)Cn1nc2c(n1)C(=O)C(C)=CC2=O`, for which the EC50 in the assay with HeLa amounted to 0.5 µg/mL (≈ 2.13 µM); in the assay on KB, 1.5 µg/mL (≈ 6.38 µM). Also, the inhibition entry with Ehrlich [1], in the assay on Ehrlich [2], with Ehrlich [3], in the assay on Ehrlich [4], with Ehrlich [5] and in the assay with Ehrlich [6] was “Active” in each case. Besides, the inhibition result in the assay on Ehrlich [7] and in the assay with Ehrlich [8] was “Active” in each case.
Turning to `CC1=C(C)C(=O)c2nn(Cc3ccccc3)nc2C1=O`, the EC50 with HeLa is 0.8 µg/mL (≈ 2.99 µM); in the assay with KB it was 3.5 µg/mL (≈ 13.1 µM). The inhibition result with Ehrlich [1], in the assay with Ehrlich [2], in the assay on Ehrlich [3] and in the assay on Ehrlich [4] was “Active” each time.
As to `COC(=O)Cn1nc2c(n1)C(=O)C(C)=C(C)C2=O`, the EC50 with HeLa turned out to be 1 µg/mL (≈ 4.01 µM); with KB it was 4 µg/mL (≈ 16 µM). Besides, the inhibition entry in the assay on Ehrlich [1], in the assay on Ehrlich [2], in the assay on Ehrlich [3] and in the assay on Ehrlich [4] was “Active” in each case.
As to `COC(=O)C(C)n1n[n+]([O-])c2cc(C)c(C)cc21` (stereo not given), the EC50 with HeLa and in the assay with KB was over 100 µg/mL throughout.
With `Sc1ncnc2nc[nH]c12` [MERCAPTOPURINE ANHYDROUS], the EC50 with HeLa and with KB was 0.1 µg/mL (≈ 0.657 µM) each time.
Consider `Cc1cc2c(cc1C)[n+]([O-])nn2C`, for which the EC50 with HeLa and in the assay on KB was over 100 µg/mL each time.
Turning to `COC(=O)Cn1n[n+]([O-])c2cc(C)c(C)cc21`, the EC50 in the assay with HeLa and with KB was over 100 µg/mL throughout.
For the compound `CC1=C(C)C(=O)c2nn(C)nc2C1=O`, the results for the EC50 in the assay with HeLa and in the assay with KB were 0.5 µg/mL (≈ 2.62 µM) and 3 µg/mL (≈ 15.7 µM), respectively. Further, the inhibition entry in the assay with Ehrlich [1], with Ehrlich [2], with Ehrlich [3] and in the assay on Ehrlich [4] was “Active” throughout.
As for `CC1=CC(=O)c2nn(C)nc2C1=O`, the EC50 in the assay with HeLa turned out to be 0.3 µg/mL (≈ 1.69 µM); with KB, 2.5 µg/mL (≈ 14.1 µM). Also, the inhibition result in the assay on Ehrlich [1], in the assay on Ehrlich [2], in the assay on Ehrlich [3] and in the assay on Ehrlich [4] was “Active” each time.
Take `Cc1cc2c(cc1C)[n+]([O-])nn2Cc1ccccc1`: the EC50 with HeLa and in the assay on KB was over 100 µg/mL throughout.
